Test results reported in ChEMBL document CHEMBL1157985, “Antiplasmodial and cytotoxic activity of natural bisbenzylisoquinoline alkaloids” (J Nat Prod, 1999).

Assays:
[1] = test system: Plasmodium falciparum; test: Antiplasmodial activity against chloroquine-resistant Plasmodium falciparum W2 infected human erythrocytes as [3H]hypoxanthine uptake after 24 hrs; type: functional, organism-based
Outline: (§1)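 P. falciparum (D6, W2) cultured in type A+ human erythrocytes, RPMI-1640 with NaHCO3, HEPES and 10% heat-inactivated human plasma, 37 °C under 5% O2/5% CO2/90% N2. Infected red cells at 0.5-1.0% parasitemia, 1.0% hematocrit exposed to compound, duplicate seven-point series, 24 h; then 0.5 μCi [3H]hypoxanthine per well for 18 h more. Filter harvest, scintillation counting; IC50 by nonlinear regression versus zero-drug controls.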

[2] = test system: KB; test: Cytotoxicity against human KB cells after 72 hrs by SRB assay; type: functional; conditions: read-out: ED50 (the source's name)
Outline: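 KB-3 cells grown in DMEM with 10% FBS at 37 °C and 5% CO₂ to 60–70% confluence, then used 1 day after a medium change. Samples were dissolved in DMSO and serially diluted in 10% aqueous DMSO. 5×10⁴ cells were exposed for 72 h at 37 °C, then TCA-fixed, stained with 0.4% SRB and read at 515 nm. Zero-day control was subtracted and values expressed relative to solvent control; ED50 by nonlinear regression.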

[3] = test system: Plasmodium falciparum; test: Antiplasmodial activity against chloroquine-sensitive Plasmodium falciparum D6 infected human erythrocytes as [3H]hypoxanthine uptake after 24 hrs; type: functional, organism-based; outline: as §1
[4] = Selectivity index, ratio of ED50 for human KB cells to IC50 for chloroquine-resistant Plasmodium falciparum W2; type: functional
[5] = Selectivity index, ratio of ED50 for human KB cells to IC50 for […] Plasmodium falciparum D6; type: functional

| SMILES | IC50 [1] | EC50 [2] | IC50 [3] | Selectivity Index [4] | Selectivity Index [5] |
| --- | --- | --- | --- | --- | --- |
| COc1cc2c3cc1Oc1c(O)c(OC)cc4c1[C@H](Cc1ccc(O)c(c1)Oc1ccc(cc1)C[C@H]3N(C)CC2)N(C)CC4 | 609 nM | 17500 nM | 134 nM | 29 | 130 |
| COc1ccc2cc1Oc1cc3c(cc1OC)CCN=C3Cc1ccc(cc1)COc1c(OC)cc3c(c1O)[C@H](C2)N(C)CC3 | 169 nM | > 33800 nM | 346 nM | >200 | >98 |
| COc1ccc2cc1Oc1cc3c(cc1OC)CCN=C3Cc1ccc(cc1)Oc1c3c(cc4c1[C@@H](C2)N(C)CC4)OCO3 | 2100 nM | > 33900 nM | 4980 nM | >16.1 | >6.8 |
| COc1ccc2cc1Oc1ccc(cc1)C[C@H]1c3cc(c(OC)cc3CCN1C)Oc1c(O)c(OC)cc3c1[C@@H](C2)NCC3 | 210 nM | 10400 nM | 115 nM | 50 | 92 |
| COc1cc2c3cc1Oc1cc(ccc1O)C[C@H]1c4c(cc(OC)c(c4O)OCc4ccc(cc4)CC3NCC2)CCN1C (some centres undefined) | 199 nM | 8580 nM | 348 nM | 43.2 | 24.6 |
| COc1cc2c3c4c1Oc1cc5c(cc1O4)[C@H](Cc1ccc(O)c(c1)Oc1ccc(cc1)C[C@@H]3NCC2)N(C)CC5 | 281 nM | 3800 nM | 48 nM | 14 | 79 |
| COc1ccc2cc1Oc1ccc(cc1)C[C@H]1c3cc(c(OC)cc3CCN1C)Oc1c(O)c(OC)cc3c1[C@@H](C2)N(C)CC3 | 378 nM | 10700 nM | 199 nM | 28 | 54 |
| COc1ccc2cc1Oc1ccc(cc1)C[C@@H]1c3cc(c(OC)cc3CCN1C)Oc1c(O)c(OC)cc3c1[C@@H](C2)N(C)CC3 | 263 nM | 16100 nM | 86 nM | 61 | 186 |
| COc1ccc2cc1Oc1ccc(cc1)C[C@H]1c3c(cc4c(c3Oc3cc5c(cc3OC)CCN(C)[C@@H]5C2)OCO4)CCN1C [CEPHARANTHINE] | 478 nM | 9700 nM | 231 nM | 20 | 42 |
| COc1ccc2cc1Oc1ccc(cc1)C[C@H]1c3cc(c(OC)cc3CCN1C)Oc1c(OC)c(OC)cc3c1[C@@H](C2)N(C)CC3 | 88 nM | 10600 nM | 260 nM | 120 | 40 |
| COc1ccc2cc1Oc1ccc(cc1)C[C@H]1c3c(cc(O)c4c3Oc3cc5c(cc3O4)CCN(C)[C@H]5C2)CCN1C |  | 6000 nM | 30 nM | 54 | 200 |
| COc1cc2c3cc1Oc1cc(ccc1O)C[C@@H]1c4c(cc5c(c4Oc4ccc(cc4)C[C@@H]3N(C(C)=O)CC2)OCO5)CCN1C | 4030 nM | 8870 nM | 6890 nM | 2.2 | 1.3 |
| COc1cc2c3cc1Oc1c(O)c(OC)cc4c1[C@H](Cc1ccc(O)c(c1)Oc1ccc(cc1)C[C@@H]3N(C)CC2)N(C)CC4 | 623 nM | 3700 nM | 232 nM | 6 | 16 |
| COc1ccc2cc1Oc1cc3c(cc1OC)CCN[C@H]3Cc1ccc(cc1)Oc1c3c(cc4c1[C@@H](C2)N(C)CC4)OCO3 | 662 nM | 8800 nM | 1270 nM | 13.3 | 7.5 |
| COc1ccc2cc1Oc1cc3c(cc1OC)CCN(C(C)=O)[C@H]3Cc1ccc(cc1)Oc1c3c(cc4c1[C@@H](C2)N(C)CC4)OCO3 | 1050 nM | 13600 nM | 1910 nM | 13 |  |
| COc1cc2c3cc1Oc1cc(ccc1O)C[C@@H]1c4c(cc(OC)c(O)c4Oc4ccc(cc4)C[C@@H]3N(C)CC2)CC[N+]1(C)C.[Cl-] | > 16400 nM | > 32800 nM | 15300 nM | 2 | >2.1 |
| COc1cc2c3cc1Oc1c(O)c(OC)cc4c1[C@H](Cc1ccc(cc1)Oc1cc(ccc1O)C[C@H]3N(C)CC2)N(C)CC4 | 1400 nM | 14800 nM | 446 nM | 11 | 33 |
| COc1cc2c3cc1Oc1c(OC)c(OC)cc4c1[C@@H](Cc1ccc(O)c(c1)Oc1ccc(cc1)C[C@@H]3N(C)CC2)N(C)CC4 [BERBAMINE] | 313 nM | 9210 nM | 128 nM | 29 | 72 |

| SMILES | IC50 [1] | EC50 [2] | IC50 [3] | Selectivity Index [4] | Selectivity Index [5] |
| --- | --- | --- | --- | --- | --- |
| COc1ccc2cc1Oc1ccc(cc1)C[C@H]1c3c(cc(OC)c(OC)c3Oc3cc4c(cc3OC)CCN(C)[C@@H]4C2)CCN1C [OBABERINE] | 347 nM | 13800 nM | 371 nM | 40 | 37 |
| COc1cc2ccnc3c2cc1Oc1cc(ccc1O)C[C@H]1c2c(cc(OC)c(c2O)OCc2ccc(cc2)C3)CCN1C | 59 nM | > 33900 nM | 110 nM | >580 | >310 |
| COc1cc2c(cc1O)[C@H](Cc1ccc(OC)c(Oc3ccc(C[C@H]4c5cc(OC)c(OC)cc5CCN4C)cc3)c1)N(C)CC2 [NEOTHALIBRINE] | 135 nM | 10100 nM | 47 nM | 75 | 215 |
| C=C[C@H]1CN2CC[C@H]1C[C@H]2[C@H](O)c1ccnc2ccc(OC)cc12 [QUININE] | 250 nM | > 55400 nM | 23.4 nM | >222 | >285 |
| COc1ccc2cc1Oc1ccc(cc1)C[C@H]1c3cc(c(OC)cc3CCN1C)Oc1c(OC)c(OC)cc3c1[C@@H](C2)NCC3 |  |  | 106 nM |  | 95 |
| COc1cc2c3cc1Oc1c(O)c(OC)cc4c1[C@@H](Cc1ccc(cc1)Oc1cc(ccc1O)C[C@H]3N(C)CC2)N(C)CC4 | 105 nM | 8600 nM | 29 nM | 82 | 300 |
| CCN(CC)CCCC(C)Nc1ccnc2cc(Cl)ccc12 (centres undefined) [CHLOROQUINE] |  | 33700 nM |  |  |  |
| COc1ccc2cc1Oc1ccc(cc1)C[C@H]1c3cc(c(OC)cc3CC[N+]1(C)[O-])Oc1c(OC)c(OC)cc3c1[C@H](C2)N(C)CC3 (some centres undefined) | 948 nM | > 31300 nM | 1980 nM | >34 | >16 |
| COc1cc2c3cc1Oc1c(O)c(OC)cc4c1[C@@H](Cc1ccc(O)c(c1)Oc1ccc(cc1)C[C@@H]3N(C)CC2)N(C)CC4 [OBAMEGINE] | 825 nM | 14100 nM | 354 nM | 17 | 40 |
| COc1ccc2cc1Oc1ccc(cc1)C[C@@H]1NCCc3cc(OC)c4c(c31)Oc1cc3c(cc1O4)CCN(C)[C@H]3C2 [TRILOBINE] | 451 nM | 8300 nM | 169 nM | 19 | 49 |
| COc1ccc2cc1Oc1cc3c(cc1OC)CCN(C(C)=O)[C@H]3Cc1ccc(cc1)Oc1c3c(cc4c1[C@H](C2)N(C)CC4)OCO3 | 1200 nM | 8360 nM | 2320 nM | 7 | 3.6 |
| COc1ccc2cc1Oc1ccc(cc1)C[C@H]1c3c(cc(OC)c(OC)c3Oc3c4c(cc(OC)c3OC)[C@H](C2)N(C)CC4)CCN1C | 110 nM | 8400 nM | 224 nM | 76.4 | 37.7 |
| COc1ccc2cc1Oc1ccc(cc1)C[C@H]1c3c(cc(OC)c(OC)c3Oc3cc4c(cc3OC)CCN[C@@H]4C2)CCN1C | 154 nM | 9900 nM | 75 nM | 64 | 130 |
| COc1ccc2cc1Oc1cc3c(nccc3cc1OC)Cc1ccc(cc1)COc1c(OC)cc3c(c1O)[C@H](C2)N(C)CC3 | 66 nM | 14700 nM | 115 nM | 220 | 130 |
| COc1ccc2cc1Oc1ccc(cc1)C[C@@H]1c3c(cc(OC)c(O)c3Oc3cc4c(cc3OC)CCN[C@@H]4C2)CCN1C | 375 nM | 9800 nM | 106 nM | 26 | 92 |
| C[C@@H]1CC[C@H]2[C@@H](C)C(=O)O[C@@H]3O[C@@]4(C)CC[C@@H]1[C@]32OO4 [ARTEMISININ] | 14.6 nM | > 70900 nM | 15.1 nM | >4860 | >4680 |
| OC(c1cc(C(F)(F)F)nc2c(C(F)(F)F)cccc12)C1CCCCN1 (centres undefined) [MEFLOQUINE] | 7.78 nM | 8430 nM |  | 1080 | 465 |
| COc1cc2c3c4c1Oc1cc5c(cc1O4)[C@H](Cc1ccc(O)c(c1)Oc1ccc(cc1)C[C@@H]3N(C)CC2)N(C)CC5 [COCSULINE] | 502 nM | 10000 nM | 87 nM |  | 110 |
